This is a sample that favours compounds with a hit; in the whole collection about 1.8% have one here.
Rev-erbA mod: modulates human Rev-erb alpha binding to DNA. P20393. Rev-erbα–FITC-DNA binding, fluorescence polarization, 90 min. activity, % at 10 µM. 370,000 tested, 0.79% active. AID 1259318;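 active = activity above about 14%, limit read from the data; passing the limit was not always enough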
Target sequence (P20393 whole entry, looked up): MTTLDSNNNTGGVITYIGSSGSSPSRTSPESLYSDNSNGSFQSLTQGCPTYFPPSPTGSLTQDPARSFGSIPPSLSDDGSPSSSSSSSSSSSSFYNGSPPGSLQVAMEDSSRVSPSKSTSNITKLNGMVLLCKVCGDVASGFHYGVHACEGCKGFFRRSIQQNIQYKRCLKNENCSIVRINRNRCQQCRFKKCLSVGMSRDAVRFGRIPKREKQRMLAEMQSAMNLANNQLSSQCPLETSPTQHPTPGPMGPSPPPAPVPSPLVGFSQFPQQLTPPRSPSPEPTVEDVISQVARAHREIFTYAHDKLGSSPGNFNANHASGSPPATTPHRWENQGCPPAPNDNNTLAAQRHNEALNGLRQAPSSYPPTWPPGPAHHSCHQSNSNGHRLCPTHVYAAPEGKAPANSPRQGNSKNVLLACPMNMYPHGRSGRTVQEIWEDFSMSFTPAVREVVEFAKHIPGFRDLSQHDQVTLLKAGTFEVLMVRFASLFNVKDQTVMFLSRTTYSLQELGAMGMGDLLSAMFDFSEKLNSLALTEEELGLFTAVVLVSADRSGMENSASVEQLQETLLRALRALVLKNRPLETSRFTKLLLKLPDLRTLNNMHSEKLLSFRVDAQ
Tb MetRS inh: Trypanosoma brucei MetRS inhibition | purified T. brucei MetRS, ATP depletion, Kinase-Glo luminescence | inhibition, % at 11.9 µM | 360,000 tested, 0.4% active;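 active = inhibition above a per-plate cutoff of the control wells' mean inhibition plus 3 SD, cut at about 5.5% in these data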
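technique = Kinase-Glo luminescence, ATP depletion format | system = purified MetRS (methionyl-tRNA synthetase) enzyme from Trypanosoma brucei | timing = 15 min preincubation, 2 h reaction, all 25 °C | evaluation = percent inhibition versus plate control medians | dosing = single dose, 11.9 µM final nominal, 0.9% final DMSO | also added = substrates ATP, L-methionine and bulk Escherichia coli tRNA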
PG9 binder: PG9 antibody binding by small molecule. inhibition, % at 6.7 µM. AID 624416. 360,000 tested, 0.43% active. TR-FRET gp120-PG9 antibody binding; in the data active = inhibition above about 8.5%
Rin1 Abl inh: blocks binding of human Rin1 to Abl. 360,000 tested, 0.4% active. AID 588664. P00519+Q13671. TR-FRET Rin1/Abl binding, biochemical. inhibition, % at 7.35 µM; in the data active = inhibition above about 5%, passing the limit was not always enough
NR1D1 mod conf: Rev-erb alpha (human) modulation, hit confirmation; shares compounds with Rev-erbA mod; Rev-erb alpha FITC-DNA binding, fluorescence polarization, 90 min; activation, % at 25 µM; 3,000 tested, 61% active;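 active = activation at or above a set limit, or at least 3 SD above the negative control mean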
RORg DNA counter: counter-screen for Rev-erb alpha modulators: RORgamma DNA binding; shares compounds with Rev-erbA mod; 910 tested, 8% active; AID 1259320; IC50, µM; purified RORgamma protein-FITC-DNA binding, fluorescence polarization;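 active = Compounds whose fitted half-maximal concentration for disrupting protein-DNA binding is below 10 micromolar; the record names Rev-erb in its text, so the target is in doubt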
Numbers stand for hits; – = inactive; · = not tested or not shown; ! = not confirmed by another sample.

SMILES	Rev-erbA mod	Tb MetRS inh	PG9 binder	Rin1 Abl inh	NR1D1 mod conf	others
CCNC(=O)C[C@H]1CC[C@H]2[C@@H](COc3ccc(NC(=O)c4ccc5c(c4)OCO5)cc3C(=O)N2C)O1	141.2	·	·	·	47.6	RORg DNA counter=–
O=C(CCCCCn1c(=S)[nH]c2ccc(N3CCOCC3)cc2c1=O)NCc1ccccc1Cl	–	–	–	–	·
CCC1(C)Cc2ccccc2-c2nc[nH]c(=O)c21 (configuration not stated)	–	–	–	–	·
Cc1ccc2nc(NC(=O)CN3CCN(c4ccccn4)CC3)sc2c1	–	–	–	–	·
CCOc1ccc(OCCC(=O)OCC(=O)c2c(N)n(C)c(=O)n(C)c2=O)cc1	–	–	–	–	·
Cc1ccccc1-c1nnc2c3ccccc3c(C)nn12	–	–	–	–	·
COc1cc(NC(=O)CCc2nnc3ccc(N4CCN(c5cccc(OC)c5)CC4)nn23)cc(OC)c1	29	–	–	–	–
COC(=O)c1cc(-c2ccc(Cl)cc2)n[nH]1	–	–	–	–	·
CCOC(=O)c1c(NC(=O)CSc2nc3ccccc3c(=O)n2-c2ccc(F)cc2)sc(C(C)=O)c1C	114.0	–	–	–	29.7
OCCNc1nc(Nc2ccc(Br)cc2)nc2ccccc12	–	·	–	·	·
O=C(CCS(=O)(=O)c1ccccc1)Nc1ccccc1-c1nc2ccccc2s1	44.2	–	–	–	40.1	RORg DNA counter=2.09
CC(=O)Nc1ccc(S(=O)(=O)N2C(=O)c3cccc4cccc2c34)cc1	33	·	–	·	–
CN(C(=O)c1cccc(NC(=O)Cc2ccc(NC(=O)C3CCN(C(=O)C4CC4)CC3)cc2)c1)C1CCCCC1	–	–	–	–	·
O=C(NCc1ccccn1)c1ccc(Cn2c(=S)[nH]c3ccc(Br)cc3c2=O)cc1	42.5	–	–	–	34.9	RORg DNA counter=–
CC(Sc1nc2ccccc2c(=O)n1C)C(=O)Nc1ccc2c(c1)OCCO2 (configuration not stated)	27.1	–	–	–	11.7
COc1ccc(-c2cc3ccc(OCC(C)=O)cc3oc2=O)cc1OC	19	–	–	–	–
CC1(C)Cc2ccccc2-c2c1c(=O)n(Cc1ccccc1)c1nnnn21	–	–	–	–	·
Cc1nc(Cl)sc1C(=O)Nc1ccc(Cl)cc1	–	–	–	–	·
CC(NCc1ccco1)C(=O)N1CCCN(C)CC1 (configuration not stated)	–	·	·	·	·
COc1ccc(C(=O)Nc2nnc(-c3ccc(F)cc3)s2)c(OC)c1	24.7	–	–	–	–
CCCCCC(=O)N/N=C/c1cc(Br)c(O)c(OC)c1	–	–	–	–	·
C=CCSc1nc(N)c(C#N)c(-c2ccccc2)c1C#N	50	–	–	–	32	RORg DNA counter=–
CCCCN(C)S(=O)(=O)c1ccc(C(=O)N=c2sc3cc(NC(C)=O)ccc3n2C)cc1	42	–	–	–	–
Cc1cc(C)c2cc(C#N)c(SCC(=O)NCC3CCCO3)nc2c1 (configuration not stated)	102.7	–	–	–	87.5	RORg DNA counter=–
COc1ccc2cc(/C=N/NC(=O)c3ccc(CN(c4ccc(C)c(C)c4)S(C)(=O)=O)cc3)c(Cl)nc2c1	–	–	–	–	·
SMILES	Rev-erbA mod	Tb MetRS inh	PG9 binder	Rin1 Abl inh	NR1D1 mod conf	others
C[C@H]1[C@@H](NC(=O)/C=C/c2ccccc2)CC[C@@]23CCCN2C(=O)CCC[C@@H]13	–	·	·	·	·
CCCCc1nc2sc3c(=O)n(N)cnc3c2c2c1CCCC2	–	–	–	–	·
COC(=O)c1sccc1NC(=O)C12CC3CC(CC(C3)C1)C2	25	–	–	–	22
CC1CCc2sc(C(=O)Nc3nnc(SCc4ccc(F)cc4)s3)cc2C1 (configuration not stated)	29.6	–	–	–	–
CCn1c(SCC(=O)Nc2cc(C)on2)nc2sc(C)c(C)c2c1=O	26.9	·	–	·	34.8	RORg DNA counter=–
COc1ccc(S(=O)(=O)NCc2ccccn2)cc1NC(=O)c1ccccc1C	–	–	–	–	·
COc1ccc(Cl)cc1S(=O)(=O)N1CCN=C1C	–	–	–	–	·
Cc1cccc2c1cnn2C(=O)Nc1ccccc1Cl	–	–	–	–	·
Cc1cc2c(cc(C(=O)OC(C)C(=O)NCc3ccccc3)n2C)o1 (configuration not stated)	26	–	–	–	18
CCCSc1nc(N)c(C#N)c(-c2ccc(C)cc2)c1C#N	66	–	–	–	32
COc1ccc(OCC(=O)Nc2cccc(-c3nc4ccccc4o3)c2)cc1	26	–	–	–	–
CC(=O)N1CCc2cc(N=NC3=C(O)CC(C)(C)CC3=O)ccc21	20.0	–	–	–	20.2
CC(C)CC(=O)Nc1cccc(-c2nc3ccccc3o2)c1	33	–	–	–	26
CCC1(c2ccc(F)cc2)NC(=O)N(CC(=O)Nc2ccc(-c3nc4ccc(C)cc4s3)cc2)C1=O (configuration not stated)	41.1	–	–	–	–
CCN(CC)c1ccc(C=C2SC(=S)NC2=O)cc1	38.8	–	–	–	29.6	RORg DNA counter=–
COc1ccc(CCNC(=O)c2c(N)[nH]c(C(=O)c3ccccc3)c2-c2ccc(N(C)C)cc2)cc1	–	·	·	·	·
COc1ccc(-c2ccc(-c3noc(-c4ccccc4F)n3)c(OC)n2)cc1	38	–	–	–	39	RORg DNA counter=–
Cn1c(SCC(=O)NC2CCCCC2)nnc1-c1cc2cc(Cl)ccc2o1	100.5	–	–	–	26.6
COc1cc(C(=O)Nc2nc3ccc4nc(C)sc4c3s2)cc(OC)c1OC	115	–	–	–	–
CN1/C(=C/C(=S)NC(=O)C2(C)CC2(Cl)Cl)C(C)(C)c2ccccc21 (configuration not stated)	23	–	–	–	–
CC(C)c1[nH]nc2c1C(c1ccccc1)NC2=O (configuration not stated)	–	·	–	·	·
CC(=C1SC(=S)NC1=O)c1ccc(Cl)c(O)c1	–	·	–	·	·
COc1cc2ccccc2cc1C(=O)Nc1ccc(Cl)cn1	31.2	–	–	–	–
CCCCc1c(-c2ccc(F)cc2)ncn1CCc1ccccc1OC	–	–	–	·	·
N#CCNC(=O)c1nn2c(C(F)(F)F)cc(-c3ccccc3)nc2c1Br	56.7	–	–	–	31.2	RORg DNA counter=–
CCCCC(=O)N=c1sc2c(OC)ccc(OC)c2n1C	23.1	–	–	–	–
CC(=O)Nc1ccc(NC(=O)CSc2ccc(C(F)(F)F)cc2[N+](=O)[O-])cc1	–	–	–	–	·
N#Cc1c(N)nc(SCC(=O)C23CC4CC(CC(C4)C2)C3)c(C#N)c1-c1ccc(Cl)cc1	81	–	–	–	44	RORg DNA counter=–
CO[C@H]1CN(C)C(=O)c2ccc(NC(=O)C3CCC3)cc2OC[C@H](C)N(CC2CCCCC2)C[C@@H]1C	–	–	–	·	·
